Results taken from paper PMC4955407 (Journal of medicinal chemistry, 2015).

Experiments:
c-Myc–Max(S)/DNA complex = c-Myc–Max(S)/DNA complex (Homo sapiens, UniProt P01106); assay: EMSA, disruption of c-Myc–Max; assay type: biochemical; conditions: 100 µM compound, n = 1
How it was run: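 His6-tagged proteins were expressed in E. coli BL21DE3(pLysS) with IPTG induction and purified on Ni-NTA under 8 M urea. The tag was removed with TEV protease, giving >95% purity. Each protein at 30 nM was mixed with 30 nM HEX-labelled double-stranded oligonucleotide carrying a c-Myc binding site. Complexes were resolved by gel shift.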

[1] = system: c-Myc-dependent reporter (wt-Myc) in HeLa cells; assay: Luciferase reporter, c-Myc binding sites; assay type: cell-based; conditions: 6 h
c-Myc–Max(S) heterodimer = c-Myc–Max(S) heterodimer (Homo sapiens, UniProt P01106); assay: SPR, c-Myc–Max; assay type: binding
[2] = target: c-Myc–Max heterodimers in HL60 cells (Homo sapiens, UniProt P01106); assay: c-Myc–Max co-immunoprecipitation; assay type: cell-based; conditions: HL60, 6 h
Chain of c-Myc–Max heterodimers in HL60 cells (P01106 whole entry, one chain of several): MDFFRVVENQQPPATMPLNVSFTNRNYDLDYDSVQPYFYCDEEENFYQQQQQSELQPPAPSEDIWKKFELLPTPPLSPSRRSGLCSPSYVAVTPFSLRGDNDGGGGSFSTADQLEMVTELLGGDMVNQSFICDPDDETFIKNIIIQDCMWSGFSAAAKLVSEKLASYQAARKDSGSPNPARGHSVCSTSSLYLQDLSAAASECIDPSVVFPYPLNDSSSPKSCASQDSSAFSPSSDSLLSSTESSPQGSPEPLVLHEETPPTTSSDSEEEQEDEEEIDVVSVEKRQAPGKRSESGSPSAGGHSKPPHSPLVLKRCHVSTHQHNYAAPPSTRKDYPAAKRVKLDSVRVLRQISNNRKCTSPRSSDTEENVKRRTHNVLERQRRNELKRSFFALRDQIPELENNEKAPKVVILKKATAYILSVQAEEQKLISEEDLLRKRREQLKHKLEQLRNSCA
How it was run: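 About 5 × 10^6 HL60 cells were exposed to test compound or DMSO vehicle for 6 h. Cells were pelleted at 500 × g, washed in ice-cold PBS and lysed in IP buffer, keeping an input aliquot. Max was immunoprecipitated, and precipitates were washed three times. They were run on 10% SDS-PAGE and immunoblotted with anti-Myc monoclonal 9E10 (1:1000).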

[3] = system: HL60 promyelocytic leukemia cells; assay: Cell cycle analysis, propidium iodide; assay type: cell-based, human; conditions: HL60, 24 h
[4] = system: H460 large cell lung cancer cells; assay: Neutral lipid quantification, BODIPY-459/503; assay type: cell-based; conditions: H460, 48 h
How it was run: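 Sub-confluent H460 cells were treated with test compound for 48 h, then washed, trypsinised and resuspended in PBS. […] was added in PBS at 50 µg/ml, and cells were stained for 30 min at ambient temperature. After three PBS washes, cells were analysed by flow cytometry. Mean fluorescence was expressed as a ratio to untreated controls stained in parallel, from biological triplicates.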

[5] = system: NF-κB reporter in HeLa cells; assay: Luciferase reporter, NF-κB binding sites; assay type: cell-based; conditions: 6 h
Solubility = assay type: physicochemical
U266 = conditions: read-out: Growth inhibition IC50, U266; U266 myeloma, expresses L-Myc; cited from earlier work
[6] = metabolism of the nitro group; cited from earlier work
Max(L) = Max(L) (Homo sapiens, UniProt P61244 1-160); assay: SPR
[7] = target: c-Myc bHLH-ZIP domain;Max(S) (Homo sapiens;Homo sapiens, UniProt P01106-1;P61244-2 353-437;1-151, |); assay: SPR

## Methyl 3-benzyloxy-4-(3-isobutoxy-4-nitrobenzamido)benzoate [14ca]
c-Myc–Max(S)/DNA complex
  EMSA screening, disruption of c-Myc–Max(S)/DNA binding: modest inhibitory activities

## CC(C)COc1cc(C(=O)O)ccc1NC(=O)c1ccc([N+](=O)[O-])c(OCc2cccc3ccccc23)c1 [4da, 3-Isobutoxy-4-(3-(naphthalen-1-ylmethoxy)-4-nitrobenzamido)benzoic acid]
[1]
  Luciferase activity, wt-c-Myc vector: dose-dependent inhibition of luciferase
c-Myc–Max(S)/DNA complex
  EMSA screening, disruption of c-Myc–Max(S)/DNA binding: potent activity
c-Myc–Max(S) heterodimer
  Kd: ~10 µM
c-Myc–Max(S) heterodimer; c-Myc–Max(S) heterodimers pre-formed before addition of compound (Figure 4E)
  Kd by SPR, pre-formed heterodimers: somewhat higher Kd
[2]
  c-Myc–Max association by co-IP: remain largely intact
[3]
  Cell cycle arrest: promoted a G0/G1 arrest
[4]
  Neutral lipid accumulation: increase in neutral lipid stores
[5]
  Luciferase activity, NF-kB vector: no inhibition of luciferase was observed

## CCOC(=O)C(=O)Nc1ccc(C(=O)Nc2ccc(C(=O)O)cc2OCC(C)C)cc1OCC(C)C [compound 21, 4-(4-(2-Ethoxy-2-oxoacetamido)-3-isobutoxybenzamido)-3-isobutoxybenzoic acid]
c-Myc–Max(S)/DNA complex
  EMSA screening, disruption of c-Myc–Max(S)/DNA binding: complete disruption

## COC(=O)c1ccc(NC(=O)c2ccc([N+](=O)[O-])c(OC(C)C)c2)c(OCC(C)C)c1 [14ba, Methyl 3-isobutoxy-4-(3-isopropoxy-4-nitrobenzamido)benzoate]
Solubility
  Solubility: poor solubilities
c-Myc–Max(S)/DNA complex
  EMSA screening, disruption of c-Myc–Max(S)/DNA binding: modest inhibitory activities

## CCc1ccc(/C=C2\SC(=S)NC2=O)cc1 [10058-F4, reference compound]
U266
  IC50: ~100 µM
[2]
  c-Myc–Max association by co-IP: abrogated c-Myc’s association with Max
[3]
  Cell cycle arrest: promoted a G0/G1 arrest

## CC(C)COc1nc(C(=O)O)ccc1NC(=O)c1ccc([N+](=O)[O-])c(OCC(C)C)n1 [compound 16, 6-Isobutoxy-5-(6-isobutoxy-5-nitropicolinamido)picolinic acid]
c-Myc–Max(S)/DNA complex
  EMSA screening, disruption of c-Myc–Max(S)/DNA binding: complete disruption

## CC(C)COc1cc(C(=O)O)ccc1NC(=O)c1ccc([N+](=O)[O-])c(OCC(C)C)n1 [compound 15, 3-Isobutoxy-4-(6-isobutoxy-5-nitropicolinamido)benzoic acid]
c-Myc–Max(S)/DNA complex
  EMSA screening, disruption of c-Myc–Max(S)/DNA binding: complete disruption

## CC(C)COc1cc(C(=O)O)ccc1NC(=O)c1ccc([N+](=O)[O-])c(OCC(C)C)c1 [4aa, 3-Isobutoxy-4-(3-isobutoxy-4-nitrobenzamido)benzoic acid]
c-Myc–Max(S)/DNA complex
  EMSA screening, disruption of c-Myc–Max(S)/DNA binding: potent activity

## CC(C)COc1cc(C(=O)O)ccc1NC(=O)c1ccc([N+](=O)[O-])c(OCc2ccccc2)c1 [4ca, 3-Isobutoxy-4-(3-benzyloxy-4-nitrobenzamido)benzoic acid]
c-Myc–Max(S)/DNA complex
  EMSA screening, disruption of c-Myc–Max(S)/DNA binding: complete disruption

## O=[N+]([O-])c1ccc(Nc2ccccc2-c2ccccc2)c2nonc12 [compound 2, reference compound]
[1]
  Luciferase activity, wt-c-Myc vector: dose-dependent inhibition of luciferase
[6]
  Half-life: short half-life
[4]
  Neutral lipid accumulation: increase in neutral lipid stores
[5]
  Luciferase activity, NF-kB vector: no inhibition of luciferase was observed

B1: E-box SPR oligonucleotide (dsDNA)
DNA 1: TGAAGCAGACCACGTGGTCGTCTTCA
DNA 2: TGAAGACGACCACGTGGTCTGCTTCA
Max(L)
  binding result: binds
[7]
  binding result: binds
